pIC50: −log10 of the molar value. The source made the active and inactive calls. The calls are words filed in the database; no cut-off is given here.
Columns and labels:
[1] = molecular target: Ephrin type-A receptor 7 (Homo sapiens) (UniProt Q15375); assay: Activity of human EphA7 kinase at 1 uM
How it was run: (§1)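 Single-point kinase profiling: each kinase in a 226-kinase panel tested with compound at 1 μM and ATP at 10 μM in every assay, run by an external screening service.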

[2] = molecular target: Ephrin type-B receptor 2 (Homo sapiens) (UniProt P29323); assay: Activity of human EphB2 kinase at 1 uM; how it was run: as §1
Sequence of Ephrin type-B receptor 2 (Homo sapiens) (P29323 whole entry): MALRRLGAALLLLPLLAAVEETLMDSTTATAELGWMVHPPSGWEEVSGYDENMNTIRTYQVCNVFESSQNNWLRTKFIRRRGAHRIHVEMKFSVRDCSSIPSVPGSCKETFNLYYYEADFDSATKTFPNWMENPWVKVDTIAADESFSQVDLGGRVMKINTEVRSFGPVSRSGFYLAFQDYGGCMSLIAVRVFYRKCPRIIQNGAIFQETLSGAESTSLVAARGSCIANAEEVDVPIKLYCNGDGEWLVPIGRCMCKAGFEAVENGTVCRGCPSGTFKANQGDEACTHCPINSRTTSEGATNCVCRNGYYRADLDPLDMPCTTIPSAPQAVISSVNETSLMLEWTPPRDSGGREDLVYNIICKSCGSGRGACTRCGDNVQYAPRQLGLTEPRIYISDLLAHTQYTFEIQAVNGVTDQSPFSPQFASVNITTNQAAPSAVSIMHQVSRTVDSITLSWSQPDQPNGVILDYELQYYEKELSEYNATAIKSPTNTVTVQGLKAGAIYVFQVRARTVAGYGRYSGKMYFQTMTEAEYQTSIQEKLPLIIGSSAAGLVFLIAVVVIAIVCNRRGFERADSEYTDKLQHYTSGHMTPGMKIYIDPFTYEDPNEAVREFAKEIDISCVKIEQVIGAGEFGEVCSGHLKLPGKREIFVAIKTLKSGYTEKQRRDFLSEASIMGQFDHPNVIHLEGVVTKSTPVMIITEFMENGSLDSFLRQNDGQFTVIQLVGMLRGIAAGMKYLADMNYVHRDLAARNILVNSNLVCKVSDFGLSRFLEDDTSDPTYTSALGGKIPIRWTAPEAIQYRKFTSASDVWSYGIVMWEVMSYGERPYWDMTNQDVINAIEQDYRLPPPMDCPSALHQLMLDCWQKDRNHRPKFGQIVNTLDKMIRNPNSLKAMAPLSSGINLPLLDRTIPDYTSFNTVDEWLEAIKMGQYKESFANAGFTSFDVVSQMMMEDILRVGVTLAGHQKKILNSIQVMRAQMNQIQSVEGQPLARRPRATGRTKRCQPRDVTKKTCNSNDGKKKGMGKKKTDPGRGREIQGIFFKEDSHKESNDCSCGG

[3] = molecular target: G protein-coupled receptor kinase 5 (Homo sapiens) (UniProt P34947); assay: Activity of human GRK5 kinase at 1 uM; how it was run: as §1
[4] = molecular target: Homeodomain-interacting protein kinase 2 (Homo sapiens) (UniProt Q9H2X6); assay: Activity of human HIPK2 kinase at 1 uM; how it was run: as §1
[5] = molecular target: Interleukin-1 receptor-associated kinase 4 (Homo sapiens) (UniProt Q9NWZ3); assay: Activity of human IRAK4 kinase at 1 uM
[6] = molecular target: Mitogen-activated protein kinase 8 (Homo sapiens) (UniProt P45983); assay: Activity of human JNK1-alpha-1 kinase at 1 uM; how it was run: as §1
[7] = molecular target: Serine/threonine-protein kinase MARK1 (Homo sapiens) (UniProt Q9P0L2); assay: Activity of human MARK1 kinase at 1 uM; how it was run: as §1
[8] = molecular target: Dual specificity mitogen-activated protein kinase kinase 1 (Homo sapiens) (UniProt Q02750); assay: Activity of human MEK1 kinase at 1 uM
[9] = molecular target: Dual specificity mitogen-activated protein kinase kinase 4 (Mus musculus) (UniProt P47809); assay: Activity of mouse MKK4 kinase at 1 uM
How it was run: (§2)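 Single-point screen in a 226-kinase panel run by an outside service. Test compound at 1 μM with ATP at 10 μM in every assay. Other assay conditions are not given.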

[10] = molecular target: Dual specificity mitogen-activated protein kinase kinase 7 (Homo sapiens) (UniProt O14733); assay: Activity of human MKK7-beta kinase at 1 uM
[11] = molecular target: Serine/threonine-protein kinase Nek6 (Homo sapiens) (UniProt Q9HC98); assay: Activity of human NEK6 kinase at 1 uM; how it was run: as §2
Sequence of Serine/threonine-protein kinase Nek6 (Homo sapiens) (Q9HC98 whole entry): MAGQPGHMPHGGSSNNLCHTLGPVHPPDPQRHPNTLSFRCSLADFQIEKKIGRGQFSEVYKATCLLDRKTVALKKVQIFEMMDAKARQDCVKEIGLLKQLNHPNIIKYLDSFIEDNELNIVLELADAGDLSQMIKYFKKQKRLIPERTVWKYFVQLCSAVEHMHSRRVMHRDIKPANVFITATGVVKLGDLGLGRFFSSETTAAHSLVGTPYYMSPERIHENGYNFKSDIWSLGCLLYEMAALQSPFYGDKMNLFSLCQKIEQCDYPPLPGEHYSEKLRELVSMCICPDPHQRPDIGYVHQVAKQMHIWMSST

[12] = molecular target: Serine/threonine-protein kinase Nek7 (Homo sapiens) (UniProt Q8TDX7); assay: Activity of human NEK7 kinase at 1 uM; how it was run: as §2
[13] = molecular target: Platelet-derived growth factor receptor alpha (Homo sapiens) (UniProt P16234); assay: Activity of human PDGFRalpha kinase at 1 uM; how it was run: as §2
[14] = molecular target: Phosphorylase b kinase gamma catalytic chain, liver/testis isoform (Homo sapiens) (UniProt P15735); assay: Activity of human PhKgamma2 kinase at 1 uM; how it was run: as §2
[15] = molecular target: Serine/threonine-protein kinase pim-2 (Homo sapiens) (UniProt Q9P1W9); assay: Activity of human Pim2 kinase at 1 uM; how it was run: as §2
[16] = molecular target: Protein kinase C beta type (Homo sapiens) (UniProt P05771); assay: Activity of human PKC-beta-2 kinase at 1 uM; how it was run: as §2
Sequence of Protein kinase C beta type (Homo sapiens) (P05771 2-671 limits assumed): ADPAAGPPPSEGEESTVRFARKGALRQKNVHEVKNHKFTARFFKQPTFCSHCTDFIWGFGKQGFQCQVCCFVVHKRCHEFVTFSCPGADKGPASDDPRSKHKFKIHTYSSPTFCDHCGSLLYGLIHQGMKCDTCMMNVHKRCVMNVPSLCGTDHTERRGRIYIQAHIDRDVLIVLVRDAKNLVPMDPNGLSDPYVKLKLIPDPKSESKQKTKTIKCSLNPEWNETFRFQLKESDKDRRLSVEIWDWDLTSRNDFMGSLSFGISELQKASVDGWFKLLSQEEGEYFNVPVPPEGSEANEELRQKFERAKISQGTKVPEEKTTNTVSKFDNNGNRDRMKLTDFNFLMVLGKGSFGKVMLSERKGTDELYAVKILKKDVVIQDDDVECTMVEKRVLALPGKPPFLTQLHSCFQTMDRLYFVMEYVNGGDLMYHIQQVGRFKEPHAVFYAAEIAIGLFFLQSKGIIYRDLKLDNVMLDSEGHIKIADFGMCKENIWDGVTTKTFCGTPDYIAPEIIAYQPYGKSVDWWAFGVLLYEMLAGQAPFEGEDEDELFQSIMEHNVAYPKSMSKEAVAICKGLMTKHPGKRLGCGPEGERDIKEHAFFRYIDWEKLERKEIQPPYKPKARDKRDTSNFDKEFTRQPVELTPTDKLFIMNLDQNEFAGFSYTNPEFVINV

[17] = molecular target: Protein kinase C delta type (Homo sapiens) (UniProt Q05655); assay: Activity of human PKCdelta kinase at 1 uM; how it was run: as §1
[18] = molecular target: Serine/threonine-protein kinase N2 (Homo sapiens) (UniProt Q16513); assay: Activity of human PRK2 kinase at 1 uM; how it was run: as §2
[19] = molecular target: Rho-associated protein kinase 1 (Homo sapiens) (UniProt Q13464); assay: Activity of human ROCK1 kinase at 1 uM; how it was run: as §2
Sequence of Rho-associated protein kinase 1 (Homo sapiens) (Q13464 2-1354 limits assumed): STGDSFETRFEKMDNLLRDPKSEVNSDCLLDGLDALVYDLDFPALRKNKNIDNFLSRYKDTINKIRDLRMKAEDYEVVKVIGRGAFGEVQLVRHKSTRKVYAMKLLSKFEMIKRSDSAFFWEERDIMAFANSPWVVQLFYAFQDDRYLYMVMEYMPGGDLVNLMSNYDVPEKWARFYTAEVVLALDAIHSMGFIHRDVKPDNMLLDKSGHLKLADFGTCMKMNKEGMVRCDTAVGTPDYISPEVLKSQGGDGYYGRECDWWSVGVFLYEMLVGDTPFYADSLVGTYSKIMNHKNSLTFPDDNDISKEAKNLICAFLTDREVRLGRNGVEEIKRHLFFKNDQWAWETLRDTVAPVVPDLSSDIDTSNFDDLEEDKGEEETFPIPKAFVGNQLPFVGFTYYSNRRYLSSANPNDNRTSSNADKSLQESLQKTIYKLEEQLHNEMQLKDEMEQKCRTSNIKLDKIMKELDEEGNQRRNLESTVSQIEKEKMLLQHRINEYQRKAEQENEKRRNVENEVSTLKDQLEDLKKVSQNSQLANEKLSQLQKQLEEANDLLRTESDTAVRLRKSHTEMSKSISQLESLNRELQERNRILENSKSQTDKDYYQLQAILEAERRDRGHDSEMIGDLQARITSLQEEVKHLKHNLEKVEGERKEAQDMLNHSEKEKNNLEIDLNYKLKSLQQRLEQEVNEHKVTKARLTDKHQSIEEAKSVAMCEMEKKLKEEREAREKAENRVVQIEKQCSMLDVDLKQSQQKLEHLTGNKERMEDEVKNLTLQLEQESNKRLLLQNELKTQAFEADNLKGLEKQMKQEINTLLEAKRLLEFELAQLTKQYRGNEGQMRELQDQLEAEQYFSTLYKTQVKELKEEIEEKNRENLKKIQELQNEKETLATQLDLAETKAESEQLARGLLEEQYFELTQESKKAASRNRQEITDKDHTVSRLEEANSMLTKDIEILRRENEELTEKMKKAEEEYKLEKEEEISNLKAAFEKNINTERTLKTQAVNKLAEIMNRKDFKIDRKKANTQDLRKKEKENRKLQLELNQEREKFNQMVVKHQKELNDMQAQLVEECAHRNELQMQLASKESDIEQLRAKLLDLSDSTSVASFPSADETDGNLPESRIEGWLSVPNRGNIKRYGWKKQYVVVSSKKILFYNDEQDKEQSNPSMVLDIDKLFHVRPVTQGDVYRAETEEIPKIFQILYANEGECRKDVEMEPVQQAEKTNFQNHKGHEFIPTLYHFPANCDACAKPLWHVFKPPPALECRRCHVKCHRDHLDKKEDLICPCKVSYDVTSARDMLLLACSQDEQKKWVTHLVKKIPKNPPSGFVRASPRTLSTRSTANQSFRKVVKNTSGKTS

[20] = molecular target: Rho-associated protein kinase 2 (Homo sapiens) (UniProt O75116); assay: Activity of human ROCK2 kinase at 1 uM; how it was run: as §2
[21] = molecular target: Ribosomal protein S6 kinase alpha-3 (Homo sapiens) (UniProt P51812); assay: Activity of human Rsk2 kinase at 1 uM; how it was run: as §2
Sequence of Ribosomal protein S6 kinase alpha-3 (Homo sapiens) (P51812 whole entry): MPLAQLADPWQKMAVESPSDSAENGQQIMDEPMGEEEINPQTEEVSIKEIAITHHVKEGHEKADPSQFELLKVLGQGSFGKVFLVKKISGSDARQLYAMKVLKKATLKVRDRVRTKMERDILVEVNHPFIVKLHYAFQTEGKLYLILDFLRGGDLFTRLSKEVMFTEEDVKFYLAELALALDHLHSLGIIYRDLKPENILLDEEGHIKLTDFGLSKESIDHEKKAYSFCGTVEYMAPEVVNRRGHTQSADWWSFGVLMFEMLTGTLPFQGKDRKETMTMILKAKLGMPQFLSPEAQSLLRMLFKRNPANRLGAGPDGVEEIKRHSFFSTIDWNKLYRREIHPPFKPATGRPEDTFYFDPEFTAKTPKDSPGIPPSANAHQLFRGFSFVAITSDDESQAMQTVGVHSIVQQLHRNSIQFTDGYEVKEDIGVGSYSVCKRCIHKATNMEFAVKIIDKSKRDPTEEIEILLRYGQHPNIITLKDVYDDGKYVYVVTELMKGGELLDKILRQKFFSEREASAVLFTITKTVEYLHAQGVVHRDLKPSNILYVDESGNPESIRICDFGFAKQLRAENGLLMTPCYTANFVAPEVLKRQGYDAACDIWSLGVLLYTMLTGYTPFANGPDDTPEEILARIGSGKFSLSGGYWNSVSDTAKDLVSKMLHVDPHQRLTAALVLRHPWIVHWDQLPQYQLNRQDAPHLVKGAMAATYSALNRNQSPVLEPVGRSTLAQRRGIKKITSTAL

[22] = molecular target: Serine/threonine-protein kinase Sgk1 (Homo sapiens) (UniProt O00141); assay: Activity of human SGK kinase at 1 uM; how it was run: as §2
[23] = molecular target: SRSF protein kinase 1 (Homo sapiens) (UniProt Q96SB4); assay: Activity of human SRPK1 kinase at 1 uM
How it was run: (§3)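 Single-concentration screen across a 226-kinase panel run by an outside provider; test compound at 1 μM with 10 μM ATP in every assay. Other conditions not detailed.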

[24] = molecular target: Tyrosine-protein kinase SYK (Homo sapiens) (UniProt P43405); assay: Activity of human Syk kinase at 1 uM; how it was run: as §2
[25] = molecular target: Testis-specific serine/threonine-protein kinase 2 (Homo sapiens) (UniProt Q96PF2); assay: Activity of human TSSK2 kinase at 1 uM; how it was run: as §2
[26] = molecular target: Angiopoietin-1 receptor (Homo sapiens) (UniProt Q02763); assay: Activity of human Tie2 kinase at 1 uM; how it was run: as §2
PC-3 [27] = assay: Increase in mitotis in human PC3 cells assessed as mitotic cell count after 24 hrs; assay type: functional
How it was run: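 Cultured cells were exposed to drug for 24 h and stained with MPM2 (mitotic marker) and Hoechst. Cells were imaged on a high-content imaging system, and the percentage of Hoechst-stained cells positive for MPM2 was calculated.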

[28] = Plasma concentration in human HCT116 cells xenografted in mouse at 30 mg/kg, po after 8 hrs; assay type: ADME, organism-based, HCT-116; parameters: dose 30 mg/kg, route oral
[29] = molecular target: Discoidin domain-containing receptor 2 (Homo sapiens) (UniProt Q16832); assay: Activity of human DDR2 kinase at 1 uM
[30] = molecular target: Serine/threonine-protein kinase WNK2 (Homo sapiens) (UniProt Q9Y3S1); assay: Activity of human WNK2 kinase at 1 uM; how it was run: as §3
[31] = Inhibition of PKC by radioactive flashplate assay
[32] = molecular target: Tyrosine-protein kinase Blk (Mus musculus) (UniProt P16277); assay: Activity of mouse Blk kinase at 1 uM; how it was run: as §3
[33] = molecular target: Serine/threonine-protein kinase BRSK1 (Homo sapiens) (UniProt Q8TDC3); assay: Activity of human BrSK1 kinase at 1 uM
[34] = molecular target: Tyrosine-protein kinase BTK (Homo sapiens) (UniProt Q06187); assay: Activity of human BTK kinase at 1 uM
[35] = molecular target: Cyclin-dependent kinase 7/ cyclin H (Homo sapiens) (UniProt P51946+P50613); assay: Activity of human CDK7/cyclin H/MAT1 kinase at 1 uM; assay type: protein-complex assay; how it was run: as §1
[36] = molecular target: Serine/threonine-protein kinase Chk1 (Homo sapiens) (UniProt O14757); assay: Activity of human CHK1 kinase at 1 uM; how it was run: as §1
[37] = molecular target: Casein kinase I isoform gamma-3 (Homo sapiens) (UniProt Q9Y6M4); assay: Activity of human CK1gamma3 kinase at 1 uM; how it was run: as §1
[38] = molecular target: Casein kinase I isoform delta (Homo sapiens) (UniProt P48730); assay: Activity of human CK1delta kinase at 1 uM; how it was run: as §1
Sequence of Casein kinase I isoform delta (Homo sapiens) (P48730 whole entry, looked up, canonical isoform): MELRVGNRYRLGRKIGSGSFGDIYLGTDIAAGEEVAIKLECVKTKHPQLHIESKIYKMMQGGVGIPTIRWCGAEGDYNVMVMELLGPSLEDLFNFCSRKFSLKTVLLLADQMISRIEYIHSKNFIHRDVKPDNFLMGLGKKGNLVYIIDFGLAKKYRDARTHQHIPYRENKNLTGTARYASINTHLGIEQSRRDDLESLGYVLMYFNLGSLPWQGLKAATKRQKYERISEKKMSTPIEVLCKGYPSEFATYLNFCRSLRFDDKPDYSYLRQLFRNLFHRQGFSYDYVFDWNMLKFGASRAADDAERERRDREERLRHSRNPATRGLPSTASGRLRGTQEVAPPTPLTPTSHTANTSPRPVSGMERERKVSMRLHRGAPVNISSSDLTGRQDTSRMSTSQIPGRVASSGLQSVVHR

[39] = molecular target: Dual specificity protein kinase CLK3 (Homo sapiens) (UniProt P49761); assay: Activity of human CLK3 kinase at 1 uM
Sequence of Dual specificity protein kinase CLK3 (Homo sapiens) (P49761 whole entry, looked up): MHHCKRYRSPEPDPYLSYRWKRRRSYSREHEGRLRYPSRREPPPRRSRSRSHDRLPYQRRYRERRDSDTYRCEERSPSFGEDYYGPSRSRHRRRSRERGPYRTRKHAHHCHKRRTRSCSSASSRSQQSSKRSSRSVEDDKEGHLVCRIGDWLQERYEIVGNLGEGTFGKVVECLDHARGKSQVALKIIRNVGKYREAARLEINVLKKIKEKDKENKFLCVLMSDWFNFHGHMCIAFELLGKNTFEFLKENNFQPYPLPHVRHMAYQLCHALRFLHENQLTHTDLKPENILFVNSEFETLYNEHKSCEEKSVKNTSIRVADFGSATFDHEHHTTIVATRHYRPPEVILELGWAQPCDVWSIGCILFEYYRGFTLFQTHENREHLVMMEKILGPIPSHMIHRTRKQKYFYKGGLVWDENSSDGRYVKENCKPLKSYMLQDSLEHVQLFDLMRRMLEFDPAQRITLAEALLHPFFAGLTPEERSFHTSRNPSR

PC-3 [40] = assay: Induction of apoptosis in human PC3 cells assessed as PARP cleavage at 1 uM after 48 hrs by Western blot method; assay type: functional, cell-based
PC-3 [41] = assay: Cell cycle arrest in human PC3 cells by accumulation at S phase at 4 uM after 24 hrs by flow cytometry relative to control; assay type: functional
How it was run: (§4)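 DNA content profiles by flow cytometry of PC-3 prostate tumor cells exposed to drug diluted in DMSO for 24 or 48 h. Phase distribution was compared with DMSO-treated control cells.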

PC-3 [42] = assay: Cell cycle arrest in human PC3 cells by accumulation at G1 phase at 1 uM after 48 hrs by flow cytometry relative to control; assay type: functional; how it was run: as §4

Structure (SMILES): O=C(O)c1ccc(Nc2ncc3c(n2)-c2ccc(Cl)cc2C(c2c(F)cccc2F)=NC3)cc1 [MLN-8054]
- Activity [1]: 67%
- Activity [2]: 69%
- Activity [3]: 109%
- Activity [4]: 112%
- Activity [5]: 97%
- Activity [6]: 122%
- Activity [7]: 106%
- Activity [8]: 110%
- Activity [9]: 120%
- Activity [10]: 95%
- Activity [11]: 92%
- Activity [12]: 99%
- Activity [13]: 110%
- Activity [14]: 98%
- Activity [15]: 101%
- Activity [16]: 100%
- Activity [17]: 109%
- Activity [18]: 90%
- Activity [19]: 120%
- Activity [20]: 100%
- Activity [21]: 76%
- Activity [22]: 99%
- Activity [23]: 105%
- Activity [24]: 99%
- Activity [25]: 101%
- Activity [26]: 51%
- Activity (PC-3 [27]): 12%
- concentration at 8 h [28]: 7.4 µM
- Activity [29]: 87%
- Activity [30]: 109%
- pIC50 [31]: < 4.00
- Activity [32]: 53%
- Activity [33]: 92%
- Activity [34]: 90%
- Activity [35]: 105%
- Activity [36]: 109%
- Activity [37]: 113%
- Activity [38]: 129%
- Activity [39]: 81%
- Activity (PC-3 [40]): Active
- Activity (PC-3 [41]): 13.2%
- Activity (PC-3 [42]): 23%
